TRPC4 inh: inhibitors of mouse TRPC4 channel; Q9QUQ5; HEK293 TRPC4beta/mu-opioid, DAMGO-evoked Fluo4 calcium flux; active compounds read low; B-score at 10 µM; 300,000 tested, 0.39% active; AID 2247;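 active = B-score over 3 SD under the library average, no early fluorescence shift, positive overall ratio signal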
Target sequence (Q9QUQ5 whole entry, looked up): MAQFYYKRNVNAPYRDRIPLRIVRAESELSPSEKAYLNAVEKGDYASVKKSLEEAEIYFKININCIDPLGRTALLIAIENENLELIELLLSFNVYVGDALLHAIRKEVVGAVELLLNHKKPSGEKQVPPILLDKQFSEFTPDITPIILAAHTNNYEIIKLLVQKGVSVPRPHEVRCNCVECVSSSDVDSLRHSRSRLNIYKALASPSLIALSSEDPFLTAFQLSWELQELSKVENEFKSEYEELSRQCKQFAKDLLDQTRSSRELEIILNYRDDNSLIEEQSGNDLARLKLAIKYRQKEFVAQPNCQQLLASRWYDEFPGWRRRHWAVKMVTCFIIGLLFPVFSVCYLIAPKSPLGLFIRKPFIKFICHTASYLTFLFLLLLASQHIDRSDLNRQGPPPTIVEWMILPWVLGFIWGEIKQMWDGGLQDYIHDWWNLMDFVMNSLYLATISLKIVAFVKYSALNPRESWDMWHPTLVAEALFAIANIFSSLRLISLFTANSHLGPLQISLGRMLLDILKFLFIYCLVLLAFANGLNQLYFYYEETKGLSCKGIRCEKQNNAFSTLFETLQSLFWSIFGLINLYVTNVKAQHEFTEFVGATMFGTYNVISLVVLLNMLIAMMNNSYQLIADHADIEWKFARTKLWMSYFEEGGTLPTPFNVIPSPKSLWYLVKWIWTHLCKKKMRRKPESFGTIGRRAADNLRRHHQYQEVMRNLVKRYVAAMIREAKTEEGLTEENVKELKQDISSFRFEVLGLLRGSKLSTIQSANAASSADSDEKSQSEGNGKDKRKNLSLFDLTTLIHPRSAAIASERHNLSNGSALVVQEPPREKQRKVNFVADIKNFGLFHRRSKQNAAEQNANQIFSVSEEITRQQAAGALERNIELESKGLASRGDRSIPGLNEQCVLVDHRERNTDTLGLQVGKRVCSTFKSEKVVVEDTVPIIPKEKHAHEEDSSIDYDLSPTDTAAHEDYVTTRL
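Material: HEK293 cells with stable TRPC4beta plus mu-opioid receptor expression / Probe or stimulus: DAMGO in two steps, submaximal then maximal / Compound: single concentration per test compound / Technique: kinetic Fluo4 fluorescence imaging of calcium influx / Read-out: per-well B score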
TRPC4 agonist: TRPC4 (mouse) channel activation. Q9QUQ5. HEK293 TRPC4beta/mu-opioid, Fluo4 calcium fluorescence; active compounds read high. B-score at 10 µM. 310,000 tested, 0.49% active. AID 2237;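 active = B-score above 5 SD of library B-scores, and initial fluorescence ratio not above library mean plus 5 SD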;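 note: positive B-score marks a calcium rise read as TRPC4 activation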
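Incubation: 45 min room-temperature Fluo4 loading, 110 s read / System: HEK293 cells stably co-expressing mouse TRPC4beta and mu-opioid receptor / Signal: Fluo4 fluorescence, kinetic / Control set: buffer (low) and maximal DAMGO (high) / Measure: integrated baseline-normalised fluorescence ratio, converted to per-well B score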
TRPC4 PAM: TRPC4 (mouse) allosteric potentiation. HEK293 TRPC4beta/mu-opioid, DAMGO EC20, Fluo-4 Ca2+ flux; active compounds read high. B-score at 10 µM. 310,000 tested, 0.42% active. AID 2227;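 active = B-score of calcium response area above 5 SD of library B-scores, with initial fluorescence ratio within 5 SD of library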;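 note: B-score of integrated fluorescence ratio over time as area under calcium response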
TRPC6 inhibitor: inhibitors of mouse TRPC6 channel | B-score at 10 µM | AID 2553 | HEK293-TRPC6, membrane potential dye, ACh-evoked depolarization; active compounds read low | 310,000 tested, 1.1% active | Q61143;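 active = B-score under library mean minus 3 SD, initial fluorescence not abnormally high, positive integrated signal ratio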;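 note: B-score derived from integrated fluorescence ratio over the kinetic read; more negative B-score means stronger inhibition of depolarization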
Kir21 inh: inhibitors of mouse Kir2.1 inward-rectifier potassium channel; P35561; HEK293-Kir2.1, FluxOR thallium flux fluorescence; active compounds read low; B-score at 10 µM; 310,000 tested, 0.85% active; AID 1672;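 active = fluorescence ratio B-score at or below minus 3 SD of library scores, with starting-brightness B-score within 2 SD, cut at about -4.2 in these data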;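 note: channel flux triggered by added potassium and thallium sulfate stimulus; B-score of peak minus minimum fluorescence over baseline after thallium stimulus; more negative B-score means stronger Kir2.1 block with less thallium influx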
TRPC6 activator: activates the mouse TRPC6 cation channel | Q61143 | HEK293-TRPC6 membrane potential dye fluorescence; active compounds read high | B-score at 10 µM | 310,000 tested, 0.13% active | AID 2550;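 active = B-score of the integrated fluorescence ratio above library mean plus 3 SD, and starting fluorescence ratio within library mean plus 5 SD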;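 note: higher score means more depolarization so channel activation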
hERG ctr: counter-screen for Kir2.1 inhibitors: effect on human hERG | shares compounds with Kir21 inh | hERG-expressing cells, thallium flux | inhibition, % at 10 µM | 320 tested, 20% active | AID 2236;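 note: host cells are CHO cells stably expressing hERG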
KCNK9 inh: tests whether Kir2.1 inhibitors also affect human KCNK9; shares compounds with Kir21 inh; KCNK9-expressing cells, ion flux inhibition; inhibition, % at 10 µM; 320 tested, 5% active; AID 2329
Kir21 ephys inh: inhibitors of mouse Kir2.1 potassium channel | shares compounds with Kir21 inh | 320 tested, 71% active | inhibition, % at 25 µM | Kir2.1 cells, automated patch-clamp current inhibition
Active calls of the source: *. In the library only some 2.9% were active in any assay of this set; here they are far more common. Unless noted, the rule behind the calls is not given here.

What do the screens show for `CCN1CCc2nc(NC(=O)CC(c3ccccc3)c3ccccc3)sc2C1`?
TRPC4 inh: inactive; TRPC4 agonist: inactive; TRPC4 PAM: inactive; TRPC6 inhibitor: inactive; Kir21 inh: 1; TRPC6 activator: inactive

Results for COc1ccc(CN2CCCN(S(=O)(=O)c3ccc(Br)cc3)CC2)cc1 ?
TRPC4 inh: inactive; TRPC4 agonist: inactive; TRPC4 PAM: inactive; TRPC6 inhibitor: inactive; Kir21 inh: -6.8*; TRPC6 activator: inactive; hERG ctr: 67%*; KCNK9 inh: inactive; Kir21 ephys inh: 31%*

Results for Cc1cc(C)c(OCCCCN(C)Cc2ccccc2)c(C)c1 ?
TRPC4 inh: inactive; TRPC4 agonist: inactive; TRPC4 PAM: inactive; TRPC6 inhibitor: inactive; Kir21 inh: -7.8*; TRPC6 activator: inactive; hERG ctr: inactive; KCNK9 inh: inactive; Kir21 ephys inh: 36%*

How did COc1ccc(CCNC(=O)Cn2cccc2C(=O)c2ccccc2)cc1OC do in these assays?
TRPC4 inh: inactive; TRPC4 agonist: inactive; TRPC4 PAM: inactive; TRPC6 inhibitor: inactive; Kir21 inh: 1.1; TRPC6 activator: inactive

What do the screens show for `CSCc1ccc(C(=O)N2CCCC(Nc3ccc(F)cc3)C2)o1` (centres undefined)?
TRPC4 inh: inactive; TRPC4 agonist: inactive; TRPC4 PAM: inactive; TRPC6 inhibitor: inactive; Kir21 inh: -5.7*; TRPC6 activator: inactive; hERG ctr: inactive; KCNK9 inh: inactive; Kir21 ephys inh: 29%*

What do the screens show for `NC(=O)C1=C[C@H](c2ccc(Br)cc2)C[C@H](OCc2ccc(CO)cc2)O1`?
TRPC4 inh: inactive; TRPC4 agonist: inactive; TRPC4 PAM: inactive; TRPC6 inhibitor: inactive; Kir21 inh: -7.1*; TRPC6 activator: inactive; hERG ctr: inactive; KCNK9 inh: inactive; Kir21 ephys inh: 23%*

Results for CCN(Cc1ccccc1)S(=O)(=O)c1ccc2c(c1)NC(=O)CS2 ?
TRPC4 inh: inactive; TRPC4 agonist: inactive; TRPC4 PAM: inactive; TRPC6 inhibitor: inactive; Kir21 inh: -5.8*; TRPC6 activator: inactive; hERG ctr: inactive; KCNK9 inh: inactive; Kir21 ephys inh: inactive

How did CSc1ccc(NC(=O)NCCCN2CCC(Cc3ccccc3)CC2)cc1 do in these assays?
TRPC4 inh: inactive; TRPC4 agonist: inactive; TRPC4 PAM: inactive; TRPC6 inhibitor: inactive; Kir21 inh: -6*; TRPC6 activator: inactive; hERG ctr: 75%*; KCNK9 inh: inactive; Kir21 ephys inh: 20%*

How did O=C1/C(=C/c2ccccn2)SC(=S)N1CCc1ccccc1 do in these assays?
TRPC4 inh: inactive; TRPC4 agonist: inactive; TRPC4 PAM: inactive; TRPC6 inhibitor: inactive; Kir21 inh: 0.75; TRPC6 activator: inactive

Results for O=C(COc1ccccc1CNCc1ccccc1)Nc1ccccc1 ?
TRPC4 inh: inactive; TRPC4 agonist: inactive; TRPC4 PAM: inactive; TRPC6 inhibitor: inactive; Kir21 inh: -10*; TRPC6 activator: inactive; hERG ctr: 49%*; KCNK9 inh: inactive; Kir21 ephys inh: 43%*

What do the screens show for `COC(=O)c1ccc2c(=O)n(Cc3ccc4c(c3)OCO4)c(SCC(=O)N3CCCC3)nc2c1`?
TRPC4 inh: inactive; TRPC4 agonist: inactive; TRPC4 PAM: inactive; TRPC6 inhibitor: inactive; Kir21 inh: 0.08; TRPC6 activator: inactive

How did CCOC(=O)C1CCN(C(=O)c2ccc(OCC(=O)Nc3ccc(OCC)cc3)c(OC)c2)CC1 do in these assays?
TRPC4 inh: inactive; TRPC4 agonist: inactive; TRPC4 PAM: inactive; TRPC6 inhibitor: inactive; Kir21 inh: -0.42; TRPC6 activator: inactive

What do the screens show for `Cc1ccc([N+](=O)[O-])cc1S(=O)(=O)NCC1COc2ccccc2O1` (centres undefined)?
TRPC4 inh: inactive; TRPC4 agonist: inactive; TRPC4 PAM: inactive; TRPC6 inhibitor: inactive; Kir21 inh: -6.4*; TRPC6 activator: inactive; hERG ctr: inactive; KCNK9 inh: 36%*; Kir21 ephys inh: 11%*

Results for COc1ccccc1/C=C(\NC(=O)c1ccccc1)C(=O)NCc1ccco1 ?
TRPC4 inh: inactive; TRPC4 agonist: inactive; TRPC4 PAM: inactive; TRPC6 inhibitor: inactive; Kir21 inh: 3.9; TRPC6 activator: inactive; hERG ctr: inactive; KCNK9 inh: inactive; Kir21 ephys inh: inactive

Results for COc1cccc(NC(=O)COC(=O)c2nc(Cl)ccc2Cl)c1 ?
TRPC4 inh: inactive; TRPC4 agonist: inactive; TRPC4 PAM: inactive; TRPC6 inhibitor: inactive; Kir21 inh: 0.02; TRPC6 activator: inactive

How did Cc1[nH]n(-c2ccccc2)c(=O)c1S(=O)(=O)c1ccccc1 do in these assays?
TRPC4 inh: inactive; TRPC4 agonist: inactive; TRPC4 PAM: inactive; TRPC6 inhibitor: inactive; Kir21 inh: -15*; TRPC6 activator: inactive; hERG ctr: inactive; KCNK9 inh: inactive; Kir21 ephys inh: 66%*

Results for Cc1ccc(NC(=O)C2CCCO2)c(Br)c1 (centres undefined) ?
TRPC4 inh: inactive; TRPC4 agonist: inactive; TRPC4 PAM: inactive; TRPC6 inhibitor: inactive; Kir21 inh: 1.4; TRPC6 activator: inactive
